The source of these data is publication PMC12412049 (Journal of controlled release : official journal of the …, 2025).

In series [1] the test system is U87MG cells. Nature of the series: CCK-8 cell viability of U87MG cells with radiolabeled compounds. The conditions noted are these: 0.1 and 0.2 MBq.
Series [2] has as its system U87MG cells. Nature of the series: In vitro uptake in U87MG cells. It is filed as cell-based, human. The conditions noted are these: for Uptake percentage dose (%AD), total / Uptake %AD, intracellular: mean ± SD; for Uptake %AD, intracellular: internalized fraction (1 M NaOH lysis); for Share of radioactivity internalized by cells: after co-incubation 4 h.
Series [3] has as its system U87MG tumor. Nature of the series: In vivo radiotherapy in U87MG tumor-bearing mice. The conditions noted are these: for Median survival: U87MG glioma-bearing mice; for Median survival / Tumor weight at the end of the treatment / Tumor volume: 66.6 MBq; for Tumor weight at the end of the treatment / Tumor volume: U87MG tumor-bearing mice, mean ± SD; for Tumor weight at the end of the treatment: 20 days post-treatment, n = 5/group.

The nature of series [4]: DLS hydrodynamic diameter and zeta potential. Format: physicochemical. The conditions noted are these: mean ± SD.
The subject of series [5] is U87MG cells. Nature of the series: Intracellular GSH content measurement. Format: cell-based, human. The conditions noted are these: 24 h co-incubation. In a few lines: (§1)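 U87MG cells were seeded at 2 × 10^5 cells/well and grown 24 h at 37°C. They were then exposed 24 h in serum-free medium to PBS or to unlabeled or 64Cu-labeled peptide conjugate at 0, 25, 50 or 100 μM. Cells were PBS-washed, trypsinized, pelleted at 3000 rpm for 3 min and washed. Intracellular GSH (GSH/GSSG) and ROS were read with commercial kits. Values are mean ± SD.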

The next series is described as follows: Critical micelle. It is filed as physicochemical. The conditions noted are these: pyrene fluorescent probe, tangent method; DP1R 0.1-100 μM, each with 1 mM GSH.
Series [6] is described as follows: TEM morphology of self-assembled peptide. Format: physicochemical. In a few lines:
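Peptide was dissolved in water above its CMC, with or without 1 mM GSH added to mimic intracellular reducing conditions. Samples were incubated 10 min, applied to copper grids and air-dried overnight. Particle morphology and size were imaged by TEM, with size given as mean ± SD.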

Series [7] has as its system MCF-7 tumor. On the set-up: species or system mice. The conditions noted are these: mouse, in vivo.
Series [8] concerns U87MG tumor. Nature of the series: Biodistribution study in U87MG tumor-bearing mice. Particulars: mouse, in vivo.
Series [9] relates to U87MG cells. Nature of the series: Intracellular ROS level assay. It is filed as cell-based, human. The conditions noted are these: 24 h co-incubation. In a few lines:
as §1

The subject of series [10] is MCF-7 tumor. On the set-up: species or system mice. The conditions noted are these: mouse, in vivo, 72 h.
Series [11] has as its system U87MG tumor. Nature of the series: PET imaging in U87MG tumor-bearing mice. The conditions noted are these: mouse, in vivo; for Tumor uptake (PET ROI analysis): iv, 7.4 MBq.
In series [12] the test system is U87MG tumor. Nature of the series: Tumor section staining. Format: in vivo, mice. The conditions noted are these: tumor sections.
Where [13] appears, read: 0.05 MBq, 4 h, 37°C, gamma counter.
Where [14] appears, read: normalized to stained control (set as 1.0), mean ± SD.

Turning to `[Cl][64Cu][Cl]` [[^64Cu]CuCl2, reference compound], the “Cytotoxicity against tumor cells (in words)” value in the series with U87MG cells [1] is “Neither 0.1 MBq nor 0.2 MBq free [^64Cu]CuCl2 demonstrated notable cytotoxicity”. The “Uptake by U87MG cells (in words)” value in the series with U87MG cells [2] (0.05-1 MBq, 4 h) is “Negligible uptake”. Further, in the series on U87MG tumor [3], the Median survival worked out at 20 days and the “Tumor weight at the end of the treatment” value is recorded as 2.36 ± 0.35 g.
“DOTA-PEP1-c(RGDyK) (head to tail) [DP1R]”: the Hydrodynamic diameter in series [4] (DLS in PBS, after incubation with GSH) came to 284.28 ± 27.99 nm. In addition, the Zeta potential in [4] (after incubation with GSH) is −36.43 ± 1.89 mV; in series [4] (before incubation with GSH), 3.65 ± 0.49 mV. Also, the entries for the “Reduction of intracellular GSH levels” value in the series with U87MG cells [5] (25 μM) and in the series with U87MG cells [5] (100 μM) were 17% and “exceeding 52%”, respectively. Further, the “Critical micelle concentration (CMC)” value in “Critical micelle” turned out to be 13.962 µM. The “Nanostructure formation under TEM” value in series [6] (absence of GSH incubation) was “no nanostructure formation was observed”. In series [6] (in water above the CMC, 1 mM GSH, 10 min incubation, mean ± SD), the “Average diameter of micelle-like structures under TEM” value is listed as “approximately 27.55 ± 6.43 nm”.
In the case of “[^64Cu]Cu-DOTA-PEP1-c(RGDyK) (head to tail) [[^64Cu]Cu-DP1R]”, the “Tumor uptake in MCF-7 subcutaneous tumor model (in words)” value in the series on MCF-7 tumor [7] was “no significant tumor uptake”. For the same molecule, in the series on U87MG tumor [8] (72 h), the “Blood pool uptake (biodistribution)” value is recorded as 1.01± 0.5 %ID/g, the “Kidneys uptake (biodistribution)” value is on record as 1.43 ± 0.09 %ID/g and the “Tumor uptake (biodistribution)” value was 7.79 ± 1.08 %ID/g. Further, in the series on U87MG cells [5], the “Effect on intracellular GSH (in words)” value is given as “effectively reduce intracellular GSH”. For the same molecule, the “Effect on intracellular ROS level (in words)” value in the series with U87MG cells [9] is “enhance the ROS level”. In the series on U87MG cells [2] (0.05 MBq, 4 h), the “Uptake %AD relative to the [^64Cu]Cu-DR group” value came to 5.83 times and the “Uptake %AD, intracellular” value was 8.27 ± 0.44 %AD. Moreover, the “Uptake percentage dose (%AD), total” value with U87MG cells [2] (setting [13]) turned out to be 9.09 ± 0.48 %AD. Further, the “Share of radioactivity internalized by cells” value in the series on U87MG cells [2] (0.05 MBq) is listed as 90.98%. The “Uptake percentage dose (%AD), total” value with U87MG cells [2] (0.1 MBq, 4 h) worked out at 7.50 ± 0.32 %AD. Besides, in the series with U87MG tumor [3], the Median survival was determined as 36 days and the “Tumor weight at the end of the treatment” value is 0.25 ± 0.03 g. Besides, in the series with U87MG tumor [3] (twenty days after injection), the Tumor volume was found to be 122.20 ± 19.92 mm^3, the “Tumor volume of PBS group relative to treated group” value is reported as 12.1 times and the “Tumor volume of [^64Cu]Cu-DR group relative to [^64Cu]Cu-DP1R group” value turned out to be 3.33 times. Further, the “Tumor uptake (biodistribution)” value in the series with MCF-7 tumor [10] came to 0.47 ± 0.10 %ID/g. Also, in the series on U87MG tumor [11], the “Retention index (RI)” value was 21.90% (± 41.29%) and the “Tumor retention vs. control via PET imaging” value is reported as 2 fold. Moreover, the “Tumor uptake (PET ROI analysis)” value with U87MG tumor [11] (4 h) was found to be 6.90 ± 0.98 %ID/g. Also, in the series on U87MG tumor [11] (72 h), the “Tumor uptake (PET ROI analysis)” value is on record as 6.20 ± 1.61 %ID/g. For the same molecule, in the series on U87MG tumor [12], the “Apoptotic induction (TUNEL) vs PBS group” value amounted to 101.6 fold. The “Ki-67 relative expression (proliferative activity)” value with U87MG tumor [12] (IHC, normalized to stained control (set as 1.0), mean ± SD) is recorded as 1.35 ± 0.17. Moreover, in the series with U87MG tumor [12] (setting [14]), the “ROS relative fluorescence intensity” value is 7.87 ± 0.70, the “TUNEL relative fluorescence intensity (apoptosis)” value is on record as 140.21 ± 24.88 and the “γ-H2AX relative fluorescence intensity (DNA damage)” value is recorded as 59.3 ± 11.49. Besides, in the series with U87MG tumor [12] (vs PBS group), the “Decrease in Ki-67 index” value stood at 3.1 fold.
Take “[^64Cu]Cu-DOTA-PEP2-c(RGDyK) (head to tail) [[^64Cu]Cu-DP2R]”: the “Lower 72h tumor retention relative to DP1R probe” value in the series with U87MG tumor [8] was 58%. The “Tumor uptake (biodistribution)” value in the series on U87MG tumor [8] (72 h) came to 3.28 ± 0.45 %ID/g. The “Tumor uptake (PET ROI analysis)” value with U87MG tumor [11] (4 h) is recorded as 5.53 ± 0.36 %ID/g; with U87MG tumor [11] (72 h), 2.93 ± 0.36 %ID/g.
For [^64Cu]Cu-DOTA-c(RGDyK) [[^64Cu]Cu-DR], the “Uptake percentage dose (%AD), total” value with U87MG cells [2] (setting [13]) was found to be 1.56 ± 0.78 %AD. The “Uptake %AD, intracellular” value in the series on U87MG cells [2] (0.05 MBq, 4 h) came to 0.10 ± 0.02 %AD. Further, the “Share of radioactivity internalized by cells” value in the series on U87MG cells [2] (0.05 MBq) stood at 87.82%. Further, in the series with U87MG tumor [3], the Median survival is 26 days and the “Tumor weight at the end of the treatment” value was found to be 0.87 ± 0.03 g. In the series with U87MG tumor [3] (twenty days after injection), this molecule had a Tumor volume of 407.00 ± 66.34 mm^3.
